Legend:
[1] = Cytotoxicity against human HuH7 cells infected with HCV1b after 3 days by MTS assay; type: cell-based, Huh-7
How it was run: (§1)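 Replicon cells (Huh-7/HCV1b-Rluc) seeded at 6 × 10³/well minus G418, then exposed next day to compound in DMSO for three days at 37 °C/5% CO₂. Viability read with MTS reagent (CellTiter 96 AQueous One) by absorbance at […]. CC₅₀ taken as concentration reducing proliferation by 50%, fitted from eight serial dilutions against vehicle-treated cells.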

[2] = Therapeutic index, ratio of CC50 for human HuH7 cells infected with HCV1b to EC50 for HCV genotype 1b; type: cell-based, Huh-7; conditions: read-out: Ratio CC50/EC50
How it was run: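 Index computed as CC₅₀/EC₅₀, both values from 3-day assays in Huh-7/HCV1b-Rluc replicon cells: EC₅₀ from renilla luciferase signal, CC₅₀ from MTS absorbance at 450 nm, each fitted from eight serial dilutions against vehicle.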

[3] = system: Hepatitis C virus; assay: Antiviral activity against HCV genotype 1b infected in human HuH7 cells assessed as reduction in luciferase activity at 10 uM after 3 days; type: functional, Hepacivirus hominis, Huh-7; design: scale not given: the % may be the effect or the level left
How it was run: (§2)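 Huh-7/HCV1b-Rluc genotype 1b replicon cells plated at 6 × 10³/well without G418; next day compound in DMSO added, 37 °C/5% CO₂ for 3 days. Live-cell renilla luciferase substrate (1:1000) added, luminescence read immediately. Triplicates, ≥2 independent runs. Single-point tests at 10 µM with ribavirin (10 µM) and 2'-C-methyl adenosine (500 nM) controls; EC₅₀ from eight serial dilutions versus vehicle.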

[4] = Cytotoxicity against human HuH7 cells infected with HCV1b assessed as cell viability at 10 uM after 3 days by MTS assay; type: cell-based, Huh-7; conditions: read-out: Activity; how it was run: as §1
[5] = system: Hepatitis C virus; assay: Inhibition of recombinant HCV genotype 1b NS5B polymerase activity after 3 hrs by scintillation proximity assay; design: species or system Hepatitis C virus subtype 1b
How it was run: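 Started with 450 nM oligo-U12 primer, 30 nM UTP, 75 nM poly(A) template and ³H-UTP; 3 h at room temperature, scintillation proximity read-out. Duplicates, ≥2 repeats; IC₅₀ from eight serial dilutions.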

[6] = system: Hepatitis C virus; assay: Antiviral activity against HCV genotype 1b infected in human HuH7 cells after 3 days by renilla luciferase reporter assay; type: functional, organism-based, Hepacivirus hominis; conditions: Huh-7, 72 h; how it was run: as §2
[7] = Inhibition of HCV NS5b RNA-dependent RNA polymerase; design: species or system Hepacivirus hominis

In the case of `O=C1Cc2cc(-c3ccco3)ccc2C(=O)N1O`, the CC50 at 72 h [1] is reported as 13 µM, the selectivity ratio [2] is reported as 6.8 and the Activity [3] is reported as 89%. It also gave a viability at 72 h, 10 µM [4] of 96%, an IC50 [5] of 1.3 µM and an EC50 [6] of 1.9 µM.

For `C[C@@]1(O)[C@H](O)[C@@H](CO)O[C@H]1n1cnc2c(N)ncnc21`, the CC50 at 72 h [1] was 55 µM and the selectivity ratio [2] was 270.

For `Cc1ccc(-c2ccc3c(c2)CC(=O)N(O)C3=O)o1`, the CC50 at 72 h [1] was 11 µM, the selectivity ratio [2] was 2.6 and the Activity [3] was 76%. It also gave a viability at 72 h, 10 µM [4] of 87%, an IC50 [5] of 18 µM and an EC50 [6] of 4.3 µM.

For `O=C1Cc2cc(-c3ccc(F)cc3)ccc2C(=O)N1O`, the CC50 at 72 h [1] was 11 µM, the selectivity ratio [2] was 1.2 and the Activity [3] was 73%. It also gave a viability at 72 h, 10 µM [4] of 90%, an IC50 [5] of 20 µM and an EC50 [6] of 9.6 µM.

Work on `COc1cccc(-c2ccc3c(c2)C(=O)N(O)C(=O)C3)c1` yielded an Activity [3] of 54% and a viability at 72 h, 10 µM [4] of 37%.

For `O=C1Cc2cc(-c3cccs3)ccc2C(=O)N1O`, the CC50 at 72 h [1] was 18 µM, the selectivity ratio [2] was 11 and the Activity [3] was 93%. For the same molecule, the viability at 72 h, 10 µM [4] was 100%, the IC50 [5] was 7.3 µM and the EC50 [6] was 1.7 µM.

`O=C1Cc2cc(-c3ccc4c(c3)OCO4)ccc2C(=O)N1O` showed an Activity [3] of 28% and a viability at 72 h, 10 µM [4] of 79%.

With `O=C1Cc2cc(-c3ccc(F)c(F)c3)ccc2C(=O)N1O` the Activity [3] was 78% and the viability at 72 h, 10 µM [4] was 34%.

For `O=C1Cc2cc(-c3cc4ccccc4o3)ccc2C(=O)N1O`, the Activity [3] was 73% and the viability at 72 h, 10 µM [4] was 46%.

Molecule `O=C1Cc2ccc(-c3ccco3)cc2C(=O)N1O` has an Activity [3] of 51%, a viability at 72 h, 10 µM [4] of 21% and an IC50 [5] of 18 µM.

`CS(=O)(=O)c1ccc(-c2ccc3c(c2)CC(=O)N(O)C3=O)cc1` showed an Activity [3] of 3% and a viability at 72 h, 10 µM [4] of 100%.

Work on `O=C1Cc2ccc(-c3cc4ccccc4o3)cc2C(=O)N1O` yielded an Activity [3] of 83% and a viability at 72 h, 10 µM [4] of 33%.

Work on `O=C1Cc2ccc(-c3ccc(F)c(Cl)c3)cc2C(=O)N1O` yielded an Activity [3] of 30%, a viability at 72 h, 10 µM [4] of 83% and an IC50 [5] of 7.1 µM.

In the case of `O=C1Cc2cc(-c3cccc4c3oc3ccccc34)ccc2C(=O)N1O`, the Activity [3] is reported as 98% and the viability at 72 h, 10 µM [4] is reported as 28%.

For `O=C1Cc2cc(-c3ccc(C(F)(F)F)cc3)ccc2C(=O)N1O`, the Activity [3] was 93% and the viability at 72 h, 10 µM [4] was 29%.

In the case of `O=C1Cc2cc(-c3csc4ccccc34)ccc2C(=O)N1O`, the Activity [3] is reported as 95% and the viability at 72 h, 10 µM [4] is reported as 34%.

With `O=C1Cc2ccc(-c3cccs3)cc2C(=O)N1O` the Activity [3] was 99% and the viability at 72 h, 10 µM [4] was 21%.

Work on `N#Cc1cc(COc2cccc(C(=O)/C=C(\O)C(=O)O)c2)c(Cl)cc1Cl` yielded an IC50 [5] of 0.015 µM and an IC50 [7] of 0.045 µM.

With `O=C1Cc2cc(-c3cccc4c3sc3ccccc34)ccc2C(=O)N1O` the Activity [3] was 95% and the viability at 72 h, 10 µM [4] was 32%.

`O=C1Cc2cc(-c3cccc(-c4ccccc4)c3)ccc2C(=O)N1O` showed an Activity [3] of 95% and a viability at 72 h, 10 µM [4] of 23%.

Molecule `O=C1Cc2ccc(-c3ccc(F)c(F)c3)cc2C(=O)N1O` has an Activity [3] of 100% and a viability at 72 h, 10 µM [4] of 33%.

`NC(=O)c1ncn([C@@H]2O[C@H](CO)[C@@H](O)[C@H]2O)n1` [RIBAVIRIN] showed a CC50 at 72 h [1] of 32 µM, a selectivity ratio [2] of 2.3 and an EC50 [6] of 14 µM.

`O=C1Cc2ccc(I)cc2C(=O)N1O` gave a CC50 at 72 h [1] of 27 µM, a selectivity ratio [2] of 6.9 and an Activity [3] of 79%. It also gave a viability at 72 h, 10 µM [4] of 86%, an IC50 [5] of 15 µM and an EC50 [6] of 3.9 µM.

Molecule `O=C1Cc2cc(-c3ccoc3)ccc2C(=O)N1O` has an Activity [3] of 100%, a viability at 72 h, 10 µM [4] of 52% and an IC50 [5] of 11 µM.

Work on `O=C1Cc2cc(-c3ccsc3)ccc2C(=O)N1O` yielded a CC50 at 72 h [1] of 98 µM, a selectivity ratio [2] of 2.2 and an Activity [3] of 72%. It also gave a viability at 72 h, 10 µM [4] of 100%, an IC50 [5] of 9 µM and an EC50 [6] of 44 µM.
